How the values were obtained:
[1] = Cytotoxicity against MDCK cells after 72 hrs; format: cell-based, Canis lupus familiaris; details: dog
Method in brief: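 Uninfected MDCK monolayers (seeded at 1.1 × 10^5 cells/mL, grown 24-30 h to about 90% confluency) exposed to graded compound concentrations for 72 h at 37 C. Read by formaldehyde fixation, 0.1% crystal violet staining and absorbance at 570 nm. CC50 = concentration reducing viability to 50% of control. Triplicate, repeated at least twice.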

Influenza A virus = test: Antiviral activity against human influenza A virus A/WSN/33 (H1N1) in MDCK cells assessed as reduction of virus-induced cytopathic effect; format: functional, organism-based; details: A/WSN/1933(H1N1)
Method in brief: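 MDCK cells (1.1 × 10^5 cells/mL in DMEM + 10% FBS) grown 24-30 h at 37 C to about 90% confluency. Virus (100 TCID50) premixed with serially diluted compound, adsorbed 1 h at 37 C. Overlay of serum-free DMEM with trypsin 2.5 μg/mL and 0.1% DMSO, then 72 h at 37 C. Formaldehyde fixation, crystal violet stain, A570. IC50 = 50% CPE reduction versus virus control. Triplicate, at least two runs.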

Row | Compound | CC50 at 72 h [1] | IC50 (Influenza A virus)
1 | Cc1cc2ccc3oc(C(=O)c4ccccc4)c(-c4ccccc4)c3c2oc1=O | > 25 µM | 2.79 µM
2 | Cc1cc(=O)oc2c1ccc1oc(C(=O)c3cccc(OCCO)c3)c(-c3ccccc3)c12 | > 25 µM | 6.09 µM
3 | Cc1cc2oc(C(=O)c3ccccc3)c(-c3ccccc3)c2c2oc(=O)ccc12 | > 25 µM | 7.76 µM
4 | Cc1cc(=O)oc2c1ccc1oc(C(=O)c3ccco3)c(-c3ccccc3)c12 | > 25 µM | 0.41 µM
5 | CCc1cc(=O)oc2c1ccc1oc(C(=O)c3ccccc3)c(-c3ccccc3)c12 | > 25 µM | 0.24 µM
6 | COc1cccc(C(=O)c2oc3ccc4c(C)cc(=O)oc4c3c2-c2cccc(Br)c2)c1 | > 25 µM | 0.09 µM
7 | Cc1cc(=O)oc2c1ccc1oc(Cc3ccccc3)c(-c3ccccc3)c12 | > 25 µM | 0.63 µM
8 | CC(=O)c1oc2ccc3c(C)cc(=O)oc3c2c1-c1ccccc1 | > 25 µM | > 25 µM
9 | Cc1cc(=O)oc2c1ccc1oc(C(=O)c3ccccc3)c(-c3cccc(Br)c3)c12 | > 25 µM | 0.08 µM
10 | O=C(c1ccccc1)c1oc2ccc3ccccc3c2c1-c1ccccc1 | > 25 µM | > 25 µM
11 | Cc1cc(=O)oc2c1ccc1oc(C(=O)c3ccccc3)c(-c3ccccc3Br)c12 | > 25 µM | 0.73 µM
12 | Cc1cccc(C(=O)c2oc3ccc4c(C)cc(=O)oc4c3c2-c2ccccc2)c1 | > 25 µM | 0.26 µM
13 | Cc1cc(=O)oc2c1ccc1oc(C(=O)c3ccc(Cl)cc3)c(-c3ccccc3)c12 | > 25 µM | 22.3 µM
14 | Cc1cc(=O)oc2c1ccc1oc(C(=O)c3cccc(Cl)c3)c(-c3ccccc3)c12 | > 25 µM | 0.26 µM
15 | Cc1cc(=O)oc2c1ccc1oc(C(=O)c3cccc(OCCCO)c3)c(-c3ccccc3)c12 | > 25 µM | 2.65 µM
16 | Cc1cc(=O)oc2c1ccc1oc(C(=O)c3ccccc3)c(-c3cccc(Cl)c3)c12 | > 25 µM | 1.41 µM
17 | Cc1cc(=O)oc2c1ccc1oc(C(=O)c3cccc(OCCN(C)C)c3)c(-c3ccccc3)c12 | 17.7 µM | 5.28 µM
18 | Cc1cc(=O)oc2c1ccc1oc(C(=O)c3ccccc3)c(-c3cccs3)c12 | > 25 µM | 0.15 µM
19 | CCCc1c(C(=O)c2ccccc2)oc2ccc3c(C)cc(=O)oc3c12 | > 25 µM | 0.29 µM
20 | COc1ccccc1C(=O)c1oc2ccc3c(C)cc(=O)oc3c2c1-c1ccccc1 | > 25 µM | 0.64 µM
21 | Cc1cc(=O)oc2c1ccc1oc(C(O)c3ccccc3)c(-c3ccccc3)c12 (configuration not stated) | > 25 µM | 0.32 µM

Row | Compound | CC50 at 72 h [1] | IC50 (Influenza A virus)
22 | Cc1ccc(C(=O)c2oc3ccc4c(C)cc(=O)oc4c3c2-c2ccccc2)cc1 | > 25 µM | 0.87 µM
23 | COc1ccc(-c2c(C(=O)c3ccccc3)oc3ccc4c(C)cc(=O)oc4c23)cc1 | > 25 µM | 10.1 µM
24 | Cc1cc(=O)oc2c1ccc1oc(C(=O)c3ccsc3)c(-c3ccccc3)c12 | > 25 µM | 0.15 µM
25 | Cc1cc(=O)oc2c1ccc1oc(C(=O)c3ccccc3)c(-c3cccc4ccccc34)c12 | > 25 µM | 0.88 µM
26 | Cc1cc(=O)oc2c1ccc1oc(C(=O)c3ccccn3)c(-c3ccccc3)c12 |  | 0.61 µM
27 | Cc1c(C)c2ccc3oc(C(=O)c4ccccc4)c(-c4ccccc4)c3c2oc1=O | > 25 µM | 0.29 µM
28 | CCCCCCCCCCc1c(C(=O)c2ccccc2)oc2ccc3c(C)cc(=O)oc3c12 | > 25 µM | > 25 µM
29 | Cc1cc(=O)oc2c1ccc1oc(C(=O)c3cccc(F)c3)c(-c3ccccc3)c12 | > 25 µM | 0.29 µM
30 | Cc1cc(=O)oc2c1ccc1oc(-c3ccccc3)c(-c3ccccc3)c12 | > 25 µM | > 25 µM
31 | Cc1cc(=O)oc2c1ccc1oc(C(=O)c3ccccc3)c(-c3ccc([N+](=O)[O-])cc3)c12 | > 25 µM | 0.76 µM
32 | Cc1cc(=O)oc2c1ccc1sc(C(=O)c3ccccc3)c(-c3ccccc3)c12 | > 25 µM | 0.72 µM
33 | O=C(c1ccccc1)c1oc2ccccc2c1-c1ccccc1 | 5.27 µM | > 25 µM
34 | CCCCOc1cccc(C(=O)c2oc3ccc4c(C)cc(=O)oc4c3c2-c2ccccc2)c1 | > 25 µM | 0.08 µM
35 | CCCOc1cccc(C(=O)c2oc3ccc4c(C)cc(=O)oc4c3c2-c2ccccc2)c1 | > 25 µM | 0.15 µM
36 | CCOc1cccc(C(=O)c2oc3ccc4c(C)cc(=O)oc4c3c2-c2ccccc2)c1 | > 25 µM | 0.12 µM
37 | COc1ccc(C(=O)c2oc3ccc4c(C)cc(=O)oc4c3c2-c2ccccc2)cc1 | > 25 µM | 1.67 µM
38 | Cc1cccc(-c2c(C(=O)c3ccccc3)oc3ccc4c(C)cc(=O)oc4c23)c1 | > 25 µM | 0.1 µM
39 | COc1cccc(C(=O)c2oc3ccc4c(C)cc(=O)oc4c3c2-c2ccccc2)c1 | > 25 µM | 0.11 µM
40 | Cc1cc(=O)oc2c1ccc1oc(C(=O)c3ccccc3)c(-c3ccco3)c12 | > 25 µM | 0.65 µM
41 | CCCCCCCCOc1cccc(C(=O)c2oc3ccc4c(C)cc(=O)oc4c3c2-c2ccccc2)c1 | > 25 µM | 7.97 µM
42 | Cc1cc(=O)oc2c1ccc1oc(C(=O)c3ccccc3)c(-c3cccc(C#N)c3)c12 | > 25 µM | 0.53 µM

Row | Compound | CC50 at 72 h [1] | IC50 (Influenza A virus)
43 | Cc1cc(=O)oc2c1ccc1oc(C(=O)c3ccc([N+](=O)[O-])cc3)c(-c3ccccc3)c12 |  | > 6.25 µM
44 | Cc1cc(=O)oc2c1ccc1oc(C(=O)c3cccs3)c(-c3cccc(Br)c3)c12 | > 25 µM | 0.06 µM
45 | Cc1cc(=O)oc2c1ccc1oc(C(=O)c3ccccc3)c(-c3ccc(Cl)cc3)c12 | > 25 µM | 3.92 µM
46 | Cc1cc(=O)oc2c1ccc1oc(C(=O)c3ccccc3)c(-c3ccc4ccccc4c3)c12 | > 25 µM | 1.91 µM
47 | O=C(c1ccccc1)c1oc2ccc3ccc(=O)oc3c2c1-c1ccccc1 | > 25 µM | 17.6 µM
48 | Cc1ccccc1C(=O)c1oc2ccc3c(C)cc(=O)oc3c2c1-c1ccccc1 | > 25 µM | 6.62 µM
49 | CCCCCOc1cccc(C(=O)c2oc3ccc4c(C)cc(=O)oc4c3c2-c2ccccc2)c1 | > 25 µM | 0.14 µM
50 | Cc1cc(=O)oc2c1ccc1oc(C(=O)c3ccccc3)c(-c3cccc([N+](=O)[O-])c3)c12 | > 25 µM | 0.25 µM
51 | Cc1cc(=O)oc2c1ccc1oc(C(=O)c3cccc(O)c3)c(-c3ccccc3)c12 | > 25 µM | 0.72 µM
52 | Cc1cc(=O)oc2c1ccc1oc(C(=O)c3ccccc3)c(-c3ccccc3)c12 | > 25 µM | 0.14 µM
53 | Cc1cc(=O)oc2c1ccc1oc(C(=O)c3ccccc3)c(C)c12 | > 25 µM | 4.51 µM
54 | O=C(c1ccccc1)c1oc2ccc3c4c(c(=O)oc3c2c1-c1ccccc1)CCCC4 | > 25 µM | > 25 µM
55 | Cc1cc(=O)oc2c1ccc1oc(C(=O)c3cccc([N+](=O)[O-])c3)c(-c3ccccc3)c12 | > 25 µM | 1.71 µM
56 | CCCc1cc(=O)oc2c1ccc1oc(C(=O)c3ccccc3)c(-c3ccccc3)c12 | > 25 µM | 0.47 µM
57 | Cc1cc(=O)oc2c1ccc1oc(C(=O)c3ccccc3)c(-c3ccc(Br)cc3)c12 | > 25 µM | 0.46 µM
58 | Cc1cc(=O)oc2c1ccc1oc(C(=O)c3ccccc3)cc12 | > 25 µM | 2.43 µM
59 | Cc1cc(=O)oc2c1ccc1occ(-c3ccccc3)c12 | > 25 µM | > 25 µM
60 | Cc1ccc(-c2c(C(=O)c3ccccc3)oc3ccc4c(C)cc(=O)oc4c23)cc1 | > 25 µM | 0.82 µM
61 | O=C(c1ccccc1)c1oc2ccc3c(-c4ccccc4)cc(=O)oc3c2c1-c1ccccc1 | > 25 µM | > 25 µM
62 | Cc1cc(=O)oc2c1ccc1oc(C(=O)c3ccccc3)c(-c3cc(Br)cc(Br)c3)c12 | > 25 µM | 0.1 µM
